From PMC10524360 (Cell chemical biology, 2023) come the findings set out here.

“Also recorded” adds a separate entry of the source. Residues, ends and D or L forms follow the SMILES beside them. *: point of attachment. Cbz = O=C(OCc1ccccc1)*; CH2F = FC*

Data set [1] has as its system H460^C Cas9 cells. Put plainly: cell death. It is filed as cell-based, human. The note with it: for effect on cell death induced by co-treatment of FSEN1 and RSL3: H460^C Cas9, 5 μM RSL3 + 1 μM FSEN1, Z-VAD 10 μM, Nec1s 1 μM; for effect on cell death induced by co-treatment of FSEN1 and RSL3 / effect on cell death induced by DHA and FSEN1 together: Fer-1 2 μM, DFO 100 μM, idebenone 10 μM, tocopherol 10 μM; for minimal dose that achieves maximal synergy for inducing ferroptosis: checkerboard FSEN1 (0–15 μM) x RSL3 (0–15 μM). Put shortly:
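H460C Cas9 cells get dose series of RSL3 or DHA with vehicle or 1 μM FSEN1, plus ferroptosis inhibitors where indicated (Fer-1 2 μM, DFO 100 μM, idebenone 10 μM, tocopherol 10 μM). Dead cells are stained with SYTOX Green and imaged on IncuCyte over 24 hr. Lethal fraction is dead/total cells, and its AUC is fit against concentration (variable slope) for EC50. Mean ± SEM, 2–3 biological replicates.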

Data set [2] has as its system H460^C FSP1^KO cells. Put plainly: cell death. Type of data set: cell-based, human. Particulars: for cell death, single agent: 24 h library screen, 40 μM compounds. Put shortly:
(§1)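 H460C knockout cells (mFSP1-overexpressing where stated) were seeded at 1500 cells/well in 384-well plates 24 h before treatment. Drug-containing medium with 30 nM SYTOX Green was added and cells were imaged in an IncuCyte at 37°C, 5% CO2 every 4 h for 24 h. Lethal fraction = SYTOX+/(SYTOX+ plus mCherry+) objects; AUC was fitted to a variable-slope curve for EC50.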

In data set [3] the test system is H460^C GPX4^KO cells. Briefly: cell death. It is filed as cell-based, human. Put shortly: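 Cells were seeded in triplicate at 1000–1500 cells/well (384-well) 24 h before treatment. Test compound was added in medium with 30 nM SYTOX Green, and the plates were imaged (IncuCyte, 37°C, 5% CO2) every 1.5 or 3 h over 24 h. Lethal fraction = SYTOX+/(SYTOX+ plus mCherry+) objects; AUC averaged over three biological replicates; EC50 from a variable-slope fit.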

Data set [4] deals with NQO1 (Homo sapiens, UniProt P15559). Put plainly: in vitro NQO1 CoQ1 oxidoreductase activity assay. It is filed as biochemical. Particulars: increasing concentrations of FSEN1.
For data set [5], the target named is T1, purified mFSP1 (Mus musculus, UniProt Q8BUE4).
T1 sequence (Q8BUE4 2-380 isoform Q8BUE4-2 limits assumed): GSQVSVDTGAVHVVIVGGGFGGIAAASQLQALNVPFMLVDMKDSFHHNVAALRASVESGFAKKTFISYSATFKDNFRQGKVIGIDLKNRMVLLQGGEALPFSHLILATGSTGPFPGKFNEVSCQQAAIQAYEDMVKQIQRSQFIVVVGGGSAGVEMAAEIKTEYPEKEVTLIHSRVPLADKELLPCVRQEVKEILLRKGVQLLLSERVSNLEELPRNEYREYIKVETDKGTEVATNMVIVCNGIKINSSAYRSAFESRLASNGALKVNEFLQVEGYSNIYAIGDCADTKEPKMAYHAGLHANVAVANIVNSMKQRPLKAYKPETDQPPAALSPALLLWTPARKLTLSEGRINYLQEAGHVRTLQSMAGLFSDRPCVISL
Briefly: in vitro mFSP1 CoQ1 oxidoreductase activity assay. Type of data set: biochemical. The note with it: 125 nM mFSP1. Put shortly:
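Purified enzyme in PBS was shaken briefly with the test compound (DMSO) and preincubated 30 min at RT. A 2X NADH/CoQ1 mix started the reaction; final 400 μM CoQ1, 500 μM NADH, 0.01–20 μM compound. Mouse FSP1 was used at 125 nM to match the specific activity of 12.5 nM human FSP1. Absorbance at 355 nm was read every 2.5 min; percent activity was used for IC50.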

For data set [6], the target named is T2, FSP1 (Homo sapiens, UniProt Q9BRQ8).
T2 sequence (Q9BRQ8 2-373 limits assumed): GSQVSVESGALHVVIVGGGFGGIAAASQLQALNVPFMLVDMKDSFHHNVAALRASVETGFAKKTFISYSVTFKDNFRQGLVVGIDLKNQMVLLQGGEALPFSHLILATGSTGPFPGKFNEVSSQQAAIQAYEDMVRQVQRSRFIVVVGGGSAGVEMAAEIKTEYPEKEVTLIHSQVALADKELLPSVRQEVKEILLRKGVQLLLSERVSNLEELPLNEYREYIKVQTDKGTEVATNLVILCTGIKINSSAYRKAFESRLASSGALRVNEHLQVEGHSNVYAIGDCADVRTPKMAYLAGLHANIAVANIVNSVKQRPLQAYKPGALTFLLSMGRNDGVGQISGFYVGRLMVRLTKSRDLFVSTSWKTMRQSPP
Briefly: FSP1 enzyme kinetics. It is filed as biochemical. Put shortly: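 His-tagged human FSP1 (expressed in E. coli, Ni-NTA purified) in PBS was preincubated 30 min at RT with the test compound. NADH series: 25 nM enzyme, 10 μM CoQ-coumarin, 1–50 μM NADH, 50–500 nM compound. CoQ-coumarin series: 6.25 nM enzyme, 1–30 μM CoQ-coumarin, 200 μM NADH, 12.5–125 nM compound. Fluorescence (Ex 405/Em 475 nm) read every 15 s at RT; three biological replicates; Vmax and Km by nonlinear regression.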

For data set [7], the system named is FSP1^KO cells overexpressing mFSP1. Put plainly: RSL3-induced ferroptosis in FSP1 knockout cells overexpressing mouse FSP1. It is filed as cell-based, human. Put shortly: as §1
Data set [8] deals with H460^C Cas9 cells. Briefly: lipid peroxidation assay. Type of data set: cell-based, human. Particulars: 1 μM FSEN1 with 200 nM RSL3. Put shortly: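 Cells in 6-well plates were treated 5 h with 200 nM RSL3 ± 1 μM test compound. They were washed in DPBS with Ca/Mg, labelled with BODIPY 581/591 C11 and trypsinised. Green fluorescence was measured by flow cytometry (FITC channel, >10,000 cells). Mean ± SD of n=3; one-way ANOVA with Tukey's test.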

Data set [9] concerns A549 lung cancer cells. Briefly: RSL3-induced cell death in A549 cells. Type of data set: cell-based, human. The note with it: RSL3 with 1 μM FSEN1.
Data set [10] deals with A375 melanoma cells. Briefly: cell death in A375 cells. Type of data set: cell-based, human. Particulars: 1 μM FSEN1. Put shortly:
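Melanoma cells were treated with the test compound (1 μM), with 2 μM Fer-1 where indicated. Cell death was quantified as SYTOX Green-positive objects per mm2; mean ± SEM of two biological replicates.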

Data set [11] in a line: in vivo pharmacokinetics in mice. On the set-up: species or system BALB/c mice. Particulars: single 20 mg/kg I.P. dose. Put shortly:
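Mice (20–25 g) were group-housed five per cage at 22°C on a 12 h light/dark cycle. Each received a single 20 mg/kg intraperitoneal dose in a vehicle containing 20% DMSO, 20% ethanol and 20% PEG40. Plasma Cmax and elimination half-life are reported as median (IQR), n=5.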

Data set [12] in a line: metabolic stability in mouse liver microsomes. Type of data set: in vitro ADME. The note with it: mouse liver microsomes 0.5 mg/mL, 2 μM FSEN1. Put shortly: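 The test compound (2 μM) was incubated with 0.5 mg/mL mouse liver microsomes and 1.0 mM NADPH at 37°C, in triplicate, and sampled at 0, 5, 15, 30 and 45 min. Controls were no NADPH (negative) and 2 μM midazolam (positive). t1/2 = ln2/k; CLint = ln2/t1/2 × incubation volume/microsomal protein (μL/min/mg).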
For orientation: Microsomes from liver hold many membrane-bound enzymes, among them those of drug oxidation.

Chain of NQO1 (P15559 2-274 limits assumed): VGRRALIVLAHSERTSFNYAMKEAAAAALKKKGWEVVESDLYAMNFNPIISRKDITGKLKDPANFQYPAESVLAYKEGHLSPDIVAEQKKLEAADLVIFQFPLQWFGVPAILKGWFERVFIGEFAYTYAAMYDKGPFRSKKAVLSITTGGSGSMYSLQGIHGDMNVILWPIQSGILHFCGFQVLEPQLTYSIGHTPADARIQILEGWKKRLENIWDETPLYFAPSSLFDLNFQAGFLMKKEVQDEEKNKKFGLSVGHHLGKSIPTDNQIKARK

Regarding `C[C@H]1[C@@H](O)O[C@@H]2O[C@@]3(C)CC[C@H]4[C@H](C)CC[C@@H]1[C@@]24OO3` [DHA, dihydroartemisinin, reference compound], the entries for the “cell death, single agent” value in data set [1] (H460^C Cas9 cells) and in [2] (H460^C FSP1^KO cells) were “induced minimal amounts of ferroptosis on its own” and “selectively induced cell death”, respectively.
Regarding `CN1C(=O)NC(Cc2c[nH]c3c(Cl)cccc23)C1=O` (centres unmarked) [Nec1s], the “effect on cell death induced by co-treatment of FSEN1 and RSL3” value (“effect … of FSEN1 and RSL3” below) in [1] is “no effect”.
Take `CCOC(=O)c1ccc(NC2CCCCC2)c(N)c1` [Fer-1, ferrostatin-1]: in data set [1], the “effect … of FSEN1 and RSL3” value is on record as “blocked”. For the same compound, the “effect on cell death induced by DHA and FSEN1 together” value (shortened to “effect … by DHA and FSEN1 together”) in data set [1] (H460^C cells, 1 μM FSEN1) is on record as “strongly suppressed”.
Consider tocopherol, for which the “effect … of FSEN1 and RSL3” value in data set [1] was “blocked”. In addition, the “effect … by DHA and FSEN1 together” value in data set [1] (H460^C cells, 1 μM FSEN1) is given as “strongly suppressed”.
On to `Cc1ccc(-c2c(C#N)c(N)n3c(nc4ccccc43)c2C#N)cc1` [iFSP1, reference compound], for which the “cell death, single agent” value in data set [3] is given as “selectively triggered cell death”; in [1] (H460^C Cas9 cells), “not in the H460^C Cas9 cells”.
Take `CC(=O)N(O)CCCCCNC(=O)CCC(=O)N(O)CCCCCNC(=O)CCC(=O)N(O)CCCCCN` [DFO, deferoxamine]: the “effect … of FSEN1 and RSL3” value in data set [1] was “blocked”. The “effect … by DHA and FSEN1 together” value in data set [1] (H460^C cells, 1 μM FSEN1) was “completely suppressed”.
For the compound `COC(=O)c1ccc([C@@H]2c3[nH]c4ccccc4c3C[C@@H](C(=O)OC)N2C(=O)CCl)cc1` [RSL3], in data set [1] (H460^C Cas9 cells), the “cell death, single agent” value was “not the H460^C Cas9 cells” and the “minimal dose that achieves maximal synergy for inducing ferroptosis” value was 0.55 µM. In [2] (H460^C FSP1^KO cells), the “cell death, single agent” value is reported as “cytotoxic”.
With `COC(=O)C[C@H](NC(=O)[C@H](C)NC(=O)[C@@H](NC(=O)OCc1ccccc1)C(C)C)C(=O)CF` [Z-VAD-FMK] (Cbz-Val-Ala-Asp(OMe)-CH2F), the “effect … of FSEN1 and RSL3” value in data set [1] is listed as “no effect”.
As for `COc1ccc(N2CCN(Cc3cn4c(-c5ccc(Br)cc5)nnc4s3)CC2)cc1` [FSEN1], the “effect on CoQ oxidoreductase activity of NQO1” value in data set [4] is reported as “no effect”. Further, the “effect on CoQ1 oxidoreductase activity of purified mFSP1” value in data set [5] was “no effect”. The “change in Kcat values” in data set [6] (as FSEN1 concentrations increased) was “decrease”. Besides, the “mechanism of FSP1 inhibition” value in data set [6] (varied NADH and CoQ-coumarin, parallel Lineweaver-Burke slopes) is reported as “uncompetitive inhibitor”. In addition, in data set [3] (read-out: EC50 for triggering cell death, lethal fraction (AUC) over 24 hr), the EC50 stood at 69.4 nM. In data set [1] (H460^C Cas9 cells, 1 μM FSEN1), the “sensitization to cell death induced by GPX4 inhibitors RSL3 and ML162” value is “sensitized”. In addition, in data set [1] (H460^C cells, 1 μM FSEN1), the “sensitization to cell death induced by DHA and FINO2” value is “strongly sensitized”. Moreover, the “minimal dose that achieves maximal synergy for inducing ferroptosis” value in data set [1] (H460^C Cas9 cells) stood at 0.55 µM. Moreover, the “additional sensitization to DHA and FINO2 induced cell death” value in data set [2] (FSP1^KO cells, 1 μM FSEN1) is “no additional sensitizing effect”. In addition, the “effect on sensitivity to RSL3-induced cell death” value in data set [2] (H460^C FSP1^KO cells, 1 μM FSEN1) is listed as “did not result in any additional sensitization; also recorded: no effect”. In data set [7] (FSP1^KO cells overexpressing mFSP1, 1 μM FSEN1), the “effect on ferroptosis sensitivity (RSL3)” value is “no effect”. The “effect on sensitivity to RSL3” value in data set [7] (FSP1^KO cells overexpressing mFSP1, FSEN1 up to 15 μM) is listed as “no effect”. The “lipid peroxidation (BODIPY C11)” value in data set [8] is “sensitized cells to lipid peroxidation”. The “sensitizing effect on ferroptosis induction” value in data set [9] was “particularly large sensitizing effect”. In [10], the “ferroptosis in the absence of an RSL3 co-treatment” value was “induced a small amount of ferroptosis”. For the same compound, the median elimination half-life in [11] (n=5, IQR 6.1 – 8.8) stood at 8.0 h. Further, the “median maximum plasma concentration” value in data set [11] (n=5, IQR 71.0–123.0) turned out to be 97.6 ng/mL. The “intrinsic clearance (CLint)” value in data set [12] is listed as 11.54 μL/min/mg protein.
As for `COC1=C(OC)C(=O)C(CCCCCCCCCCO)=C(C)C1=O` [idebenone], the “effect … of FSEN1 and RSL3” value in data set [1] is “blocked”. Besides, the “effect … by DHA and FSEN1 together” value in [1] (H460^C cells, 1 μM FSEN1) is given as “strongly suppressed”.

In general, EC50 refers to the concentration needed to bring the measured effect to its halfway point.
